This is an account of results in ChEMBL document CHEMBL1143162, “Synthesis and pharmacological evaluation of pyrazoline derivatives as new anti-inflammatory and analgesic agents” (Bioorg Med Chem Lett, 2008).

The test system of data set [1] is Rattus norvegicus. In words: Antiinflammatory activity against carrageenan-induced hind paw edema in rat at 41 umol/kg, po after 3 hrs relative to flurbiprophen. The format is functional. A digest of the protocol:
(§1)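 Given orally to rats at a dose equimolar to 10 mg/kg (41 µmol/kg) of the reference drug. Paw-oedema % inhibition was calculated at both 3 h and 4 h after dosing.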

For data set [2], the system named is Rattus norvegicus. In words: Antiinflammatory activity against carrageenan-induced hind paw edema in rat at 41 umol/kg, po after 4 hrs relative to flurbiprophen. The format is functional. In outline: as §1
The subject of data set [3] is Gastric mucosa. In words: Inhibition of lipid peroxidation in mouse gastric mucosa tissue assessed as malondialdehyde level per 100 mg tissue relative to flurbiprophen. The format is functional, tissue-based. A digest of the protocol: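 Animals receive the oral dose used in the ulcerogenic study, equimolar to 30 mg/kg flurbiprofen. Lipid peroxidation in the tissue is read as MDA content in nmol per 100 mg tissue, given as mean ± SEM (n = 6). Comparison is against the standard by ANOVA with Dunnett's test.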

In data set [4] the test system is Mus musculus. Briefly: Ulcerogenic effect in mouse at 123 umol/kg, po relative to flurbiprophen. It is filed as toxicity, organism-based. Particulars: in vivo. In outline: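 Acute ulcerogenic test with oral dosing at an amount equimolar to 30 mg/kg flurbiprofen. Gastric damage is scored as a severity index, given as mean ± SEM (n = 6). Comparison is against the standard by ANOVA with Dunnett's multiple comparison test.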

Data set [5] has as its system Liver. In words: Hepatotoxicity in rat assessed as hepatocyte necrosis. The format is toxicity, tissue-based. Particulars: hepatocytes.
For data set [6], the system named is Mus musculus. Briefly: Analgesic activity in mouse at 41 umol/kg, po by tail immersion method relative to flurbiprophen. The format is functional. A digest of the protocol:
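Tail-immersion test in mice, oral dose of 41 µmol/kg. Tail reaction time (s) was read before dosing (0 h) and 4 h after dosing. % inhibition was calculated relative to each animal's pre-treatment value. n = 6, compared by paired Student's t test.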

With `c1ccc(-c2ccc(C3=NNC(c4ccccc4)C3)cc2)cc1` (stereo not drawn), the Activity is given as 35.08% in data set [1] and 38.6% in data set [2].
For `COc1ccc(C2CC(c3ccc(-c4ccccc4)cc3)=NN2C(=O)c2ccccc2)cc1OC` (stereo not drawn) the same measures were 28.06% and 35.08%.
On to `COc1cc(OC)c(C2CC(c3ccc(-c4ccccc4)cc3)=NN2C(=O)c2ccccc2)c(OC)c1` (stereo not drawn), for which the Activity in data set [3] was 5.18 nmol; in data set [1], 73.68%; in data set [2], 75.38%; in data set [5] it was “Non-toxic”; in data set [6] it was 43.2%. In data set [4], the UI is 0.583.
As for `COc1ccc(C2CC(c3ccc(-c4ccccc4)cc3)=NN2)cc1OC` (stereo not drawn), the Activity worked out at 35.08% in data set [1] and 40.35% in data set [2].
For the compound `COc1cc(OC)c(C2CC(c3ccc(-c4ccccc4)cc3)=NN2)c(OC)c1` (stereo not drawn), the Activity in data set [3] came to 5.58 nmol; in data set [1] it was 80.7%; in data set [2] it was 82.45%; in data set [6], 28.6%. This compound also registered a UI in data set [4] of 0.833.
Take `Clc1ccc(C2CC(c3ccc(-c4ccccc4)cc3)=NN2)cc1` (stereo not drawn): the results for the Activity in data set [1] and in data set [2] were 22.8% and 28.06%, respectively.
For `O=C(c1ccccc1)N1N=C(c2ccc(-c3ccccc3)cc2)CC1c1ccccc1` (stereo not drawn) the same measures were 28.06% and 33.32%.
In the case of `CC(C(=O)O)c1ccc(-c2ccccc2)c(F)c1` (stereo not drawn) [FLURBIPROFEN], the Activity was determined as 7.51 nmol in data set [3], 73.68% in data set [1], 80.69% in data set [2] and 69.5% in data set [6]. In addition, in data set [4], the UI was 1.666.
As for `CN(C)c1ccc(C2CC(c3ccc(-c4ccccc4)cc3)=NN2)cc1` (stereo not drawn), the Activity in data set [1] worked out at 33.33%; in data set [2], 36.84%.
For the compound `Cc1ccc(C2CC(c3ccc(-c4ccccc4)cc3)=NN2)cc1` (stereo not drawn), the Activity in data set [3] is 5.04 nmol; in data set [1], 73.69%; in data set [2] it was 82.45%; in data set [5] it was “Non-toxic”; in data set [6] it was 72.9%. In addition, in data set [4], the UI is recorded as 0.5.
`COc1ccc(C2CC(c3ccc(-c4ccccc4)cc3)=NN2C(=O)c2ccccc2)cc1` (stereo not drawn): the Activity is on record as 40.34% in data set [1] and 47.36% in data set [2].
Take `Cc1ccc(C2CC(c3ccc(-c4ccccc4)cc3)=NN2C(=O)c2ccccc2)cc1` (stereo not drawn): the Activity stood at 29.82% in data set [1] and 31.57% in data set [2].
As for `O=C(c1ccccc1)N1N=C(c2ccc(-c3ccccc3)cc2)CC1c1ccccc1Cl` (stereo not drawn), the Activity in data set [1] was determined as 31.57%; in data set [2], 38.59%.
As for `Clc1ccccc1C1CC(c2ccc(-c3ccccc3)cc2)=NN1` (stereo not drawn), the Activity in data set [1] and in data set [2] was 31.57% in each case.
On to `CN(C)c1ccc(C2CC(c3ccc(-c4ccccc4)cc3)=NN2C(=O)c2ccccc2)cc1` (stereo not drawn), for which the Activity in data set [1] is reported as 33.32%; in data set [2], 35.08%.
On to `O=C(c1ccccc1)N1N=C(c2ccc(-c3ccccc3)cc2)CC1c1ccc(Cl)cc1` (stereo not drawn), for which the Activity in data set [1] turned out to be 35.08%; in data set [2], 42.1%.
For `COc1ccc(C2CC(c3ccc(-c4ccccc4)cc3)=NN2)cc1` (stereo not drawn) the same measures were 35.08% and 36.83%.
